Measured values published in ChEMBL document CHEMBL1154427, “Impact of dual infections on chemotherapeutic efficacy in BALB/c mice infected with major genotypes of Trypanosoma cruzi” (2007).

Legend:
Type in all cases: functional
Trypanosoma cruzi [1] = test: Antimicrobial activity against Trypanosoma cruzi genotype 20 infected in BALB/c mouse assessed as cure rate
Procedure, shortened: (§1)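 Mice counted cured when fresh blood examination, hemoculture, blood PCR, ELISA and FC-ALTA were all negative. Mice negative by parasitology and FC-ALTA but positive by ELISA were counted as dissociated and also cured. Observed cure rate per group = cured animals / total infected treated animals × 100. Each genotype combination was run in replicate batches.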

Trypanosoma cruzi [2] = test: Antimicrobial activity against Trypanosoma cruzi 1 infected in BALB/c mouse assessed as cure rate; procedure, shortened: as §1
Trypanosoma cruzi [3] = test: Antimicrobial activity against Trypanosoma cruzi genotype 32 infected in BALB/c mouse assessed as cure rate; procedure, shortened: as §1
Trypanosoma cruzi [4] = test: Antimicrobial activity against Trypanosoma cruzi infected in BALB/c mouse assessed as parasitemia remaining by FC-ALTA
Procedure, shortened: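 Flow cytometric detection of antibodies to live trypomastigotes, microplate format, on sera taken 3 months after treatment and diluted 1:1,500. IgG was detected with FITC-labelled goat anti-mouse IgG. Read-out was percentage of positive fluorescent parasites, relative to a conjugate-only control; >20% was scored positive. Positive and negative controls ran in each batch.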

Trypanosoma cruzi [5] = test: Antimicrobial activity against Trypanosoma cruzi genotype 39 infected in BALB/c mouse assessed as cure rate; procedure, shortened: as §1
Trypanosoma cruzi [6] = test: Antimicrobial activity against Trypanosoma cruzi genotype 19 infected in BALB/c mouse assessed as cure rate; procedure, shortened: as §1
Trypanosoma cruzi [7] = test: Antimicrobial activity against Trypanosoma cruzi Bug2148 cl1 and Trypanosoma cruzi MAS cl11 dually infected in BALB/c mouse assessed as cure rate; procedure, shortened: as §1
Trypanosoma cruzi [8] = test: Antimicrobial activity against Trypanosoma cruzi 1 dually infected in BALB/c mouse assessed as cure rate; procedure, shortened: as §1
Trypanosoma cruzi [9] = test: Antimicrobial activity against Trypanosoma cruzi infected in BALB/c mouse assessed as cure rate; procedure, shortened: as §1
Trypanosoma cruzi [10] = test: Antimicrobial activity against Trypanosoma cruzi infected in BALB/c mouse assessed as parasitemia remaining in fresh blood
Procedure, shortened: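 Tail-vein blood examined daily by light microscopy for living trypomastigotes up to day 60 after infection.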

Trypanosoma cruzi [11] = test: Antimicrobial activity against Trypanosoma cruzi 1 and Trypanosoma cruzi 2 dually infected in BALB/c mouse assessed as cure rate; procedure, shortened: as §1
Trypanosoma cruzi [12] = test: Antimicrobial activity against Trypanosoma cruzi genotype 20 and genotype 19 dually infected in BALB/c mouse assessed as cure rate; procedure, shortened: as §1
Trypanosoma cruzi [13] = test: Antimicrobial activity against Trypanosoma cruzi infected in BALB/c mouse assessed as parasitemia remaining by ELISA
Procedure, shortened: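 Conventional ELISA on sera taken 2 and 3 months after treatment and stored at –20°C. Sera were tested at 1:80 in PBS against an alkaline-extract antigen of Y strain parasites grown to exponential phase in LIT medium. Bound antibody was detected with peroxidase anti-mouse IgG and read at 490 nm. Per-plate cutoff = mean of 10 negative sera + 2 SD.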

Trypanosoma cruzi [14] = test: Antimicrobial activity against Trypanosoma cruzi 1 and Trypanosoma cruzi dually infected in BALB/c mouse assessed as cure rate; procedure, shortened: as §1
Trypanosoma cruzi [15] = test: Antimicrobial activity against Trypanosoma cruzi OPS21 cl11 and Trypanosoma cruzi MAS cl11 dually infected in BALB/c mouse assessed as cure rate; procedure, shortened: as §1
Trypanosoma cruzi [16] = test: Antimicrobial activity against Trypanosoma cruzi genotype 19 and genotype 39 dually infected in BALB/c mouse assessed as cure rate; procedure, shortened: as §1
Trypanosoma cruzi [17] = test: Antimicrobial activity against Trypanosoma cruzi 2 infected in BALB/c mouse assessed as cure rate; procedure, shortened: as §1
Trypanosoma cruzi [18] = test: Antimicrobial activity against Trypanosoma cruzi genotype 19 and genotype 32 dually infected in BALB/c mouse assessed as cure rate; procedure, shortened: as §1
Trypanosoma cruzi [19] = test: Antimicrobial activity against Trypanosoma cruzi infected in BALB/c mouse assessed as parasitemia remaining by PCR method
Procedure, shortened: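 Orbital sinus blood taken 30 days after treatment into 6 M guanidine–0.2 M EDTA (pH 8.0), 1:2, and kept at room temperature. PCR used primers S35/S36 with 3.5 mM MgCl2: 5 min at 94°C, then 35 cycles of 95°C/65°C/72°C for 1 min each, then 10 min final extension. Products were resolved on 6% polyacrylamide with silver staining.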

Trypanosoma cruzi [20] = test: Antimicrobial activity against Trypanosoma cruzi genotype 39 and genotype 32 dually infected in BALB/c mouse assessed as cure rate; procedure, shortened: as §1
Trypanosoma cruzi [21] = test: Antimicrobial activity against Trypanosoma cruzi infected in BALB/c mouse assessed as parasitemia remaining in hemoculture
Procedure, shortened: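 Orbital sinus blood taken 30 days after treatment was inoculated into 3 ml LIT medium and kept at 28°C. Tubes were checked for parasites at days 30, 60, 90 and 120 of culture.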

Trypanosoma cruzi [22] = test: Antimicrobial activity against Trypanosoma cruzi and Trypanosoma cruzi 2 dually infected in BALB/c mouse assessed as cure rate; procedure, shortened: as §1

## O=C(Cn1ccnc1[N+](=O)[O-])NCc1ccccc1 [BENZNIDAZOLE]
Trypanosoma cruzi [1]
  Activity: 0%
Trypanosoma cruzi [2]
  Activity: 35.4%
Trypanosoma cruzi [3]
  Activity: 70%
Trypanosoma cruzi [4]
  Activity: 99%
Trypanosoma cruzi [5]
  Activity: 50%
Trypanosoma cruzi [6]
  Activity: 70%
Trypanosoma cruzi [7]
  Activity: 83.3%
Trypanosoma cruzi [8]
  Activity: <33%
Trypanosoma cruzi [9]
  Activity: 54.4%
Trypanosoma cruzi [10]
  Activity: 19.8%
Trypanosoma cruzi [11]
  Activity: 17.4%
Trypanosoma cruzi [12]
  Activity: 0%
Trypanosoma cruzi [13]
  Activity: 96.4%
Trypanosoma cruzi [14]
  Activity: 24%
Trypanosoma cruzi [15]
  Activity: 14.3%
Trypanosoma cruzi [16]
  Activity: 25.9%
Trypanosoma cruzi [17]
  Activity: 70%
Trypanosoma cruzi [18]
  Activity: 22.7%
Trypanosoma cruzi [19]
  Activity: 93%
Trypanosoma cruzi [20]
  Activity: 59.1%
Trypanosoma cruzi [21]
  Activity: 79.3%
Trypanosoma cruzi [22]
  Activity: 59.1%
